# Measured values taken from ChEMBL document CHEMBL3046951, “Volatile constituents from the leaves of Callicarpa japonica Thunb. and their antibacterial activities” (2004).
# Key:
# Format in all cases: functional
# [1] = tested on: Bacillus cereus; assay: Antimicrobial activity against Bacillus cereus ATCC 11778 assessed as growth inhibition rate at 0.34 mg/l after 72 hr by spectrophotometry; conditions: ATCC 11778, 72 h, read-out: GI
# Procedure, shortened: (§1)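 Pure volatile compounds (purity >95%; one at 90%) were tested against B. cereus ATCC 11778. The strain was grown at 30 °C in nutrient broth for 24 h, then subcultured for 18 h. Optical density was read in a Bioscreen C every 24 h for 72 h, with 10% Tween 80 as the control.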
# [2] = tested on: Bacillus cereus; assay: Antimicrobial activity against Bacillus cereus ATCC 11778 assessed as growth inhibition rate at 0.068 mg/l after 72 hr by spectrophotometry; conditions: ATCC 11778, 72 h, read-out: GI; procedure, shortened: as §1
# [3] = tested on: Bacillus cereus; assay: Antimicrobial activity against Bacillus cereus ATCC 11778 assessed as growth inhibition rate at 0.017 mg/l after 72 hr by spectrophotometry; conditions: ATCC 11778, 72 h, read-out: GI; procedure, shortened: as §1
# [4] = tested on: Bacillus cereus; assay: Antimicrobial activity against Bacillus cereus ATCC 11778 assessed as growth inhibition rate at 6.8 mg/l after 72 hr by spectrophotometry; conditions: ATCC 11778, 72 h, read-out: GI; procedure, shortened: as §1
# [5] = tested on: Bacillus cereus; assay: Antimicrobial activity against Bacillus cereus ATCC 11778 assessed as growth inhibition rate at 0.68 mg/l after 72 hr by spectrophotometry; conditions: ATCC 11778, 72 h, read-out: GI; procedure, shortened: as §1
# [6] = tested on: Salmonella typhimurium; assay: Antimicrobial activity against Salmonella enterica subsp. enterica serovar Typhimurium ATCC 14028 assessed as growth inhibition rate at 0.34 mg/l after 72 hr by spectrophotometry; conditions: ATCC 14028, 72 h, read-out: GI
# Procedure, shortened: (§2)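 Salmonella Typhimurium ATCC 14028 grown in nutrient broth at 30 °C, precultured 24 h, then subcultured 1:100 for 18 h before testing. Single volatile compounds (>95% pure) were added. OD was read every 24 h over 72 h in a Bioscreen C, with 10% Tween 80 as the comparison control.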
# [7] = tested on: Salmonella typhimurium; assay: Antimicrobial activity against Salmonella enterica subsp. enterica serovar Typhimurium ATCC 14028 assessed as growth inhibition rate at 0.068 mg/l after 72 hr by spectrophotometry; conditions: ATCC 14028, 72 h, read-out: GI; procedure, shortened: as §2
# [8] = tested on: Salmonella typhimurium; assay: Antimicrobial activity against Salmonella enterica subsp. enterica serovar Typhimurium ATCC 14028 assessed as growth inhibition rate at 0.017 mg/l after 72 hr by spectrophotometry; conditions: ATCC 14028, 72 h, read-out: GI; procedure, shortened: as §2
# [9] = tested on: Salmonella typhimurium; assay: Antimicrobial activity against Salmonella enterica subsp. enterica serovar Typhimurium ATCC 14028 assessed as growth inhibition rate at 6.8 mg/l after 72 hr by spectrophotometry; conditions: ATCC 14028, 72 h, read-out: GI; procedure, shortened: as §2
# [10] = tested on: Salmonella typhimurium; assay: Antimicrobial activity against Salmonella enterica subsp. enterica serovar Typhimurium ATCC 14028 assessed as growth inhibition rate at 0.68 mg/l after 72 hr by spectrophotometry; conditions: ATCC 14028, 72 h, read-out: GI; procedure, shortened: as §2
# [11] = tested on: Listeria monocytogenes; assay: Antimicrobial activity against Listeria monocytogenes ATCC 19111 assessed as growth inhibition rate at 3.4 mg/l after 72 hr by spectrophotometry; conditions: ATCC 19111, 72 h, read-out: GI
# Procedure, shortened: (§3)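 L. monocytogenes was grown at 30 °C in tryptic soy broth, subcultured for 18 h, and exposed to pure volatile compounds (>95% purity). Growth was followed by Bioscreen C optical density every 24 h for 72 h against a 10% Tween 80 control.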
# [12] = tested on: Escherichia coli; assay: Antimicrobial activity against Escherichia coli O157:H7 ATCC 43894 assessed as growth inhibition rate at 0.34 mg/l after 72 hr by spectrophotometry; conditions: O157:H7 ATCC 43894, 72 h, read-out: GI
# [13] = tested on: Escherichia coli; assay: Antimicrobial activity against Escherichia coli O157:H7 ATCC 43894 assessed as growth inhibition rate at 0.068 mg/l after 72 hr by spectrophotometry; conditions: O157:H7 ATCC 43894, 72 h, read-out: GI
# [14] = tested on: Escherichia coli; assay: Antimicrobial activity against Escherichia coli O157:H7 ATCC 43894 assessed as growth inhibition rate at 0.017 mg/l after 72 hr by spectrophotometry; conditions: O157:H7 ATCC 43894, 72 h, read-out: GI
# [15] = tested on: Escherichia coli; assay: Antimicrobial activity against Escherichia coli O157:H7 ATCC 43894 assessed as growth inhibition rate at 6.8 mg/l after 72 hr by spectrophotometry; conditions: O157:H7 ATCC 43894, 72 h, read-out: GI
# [16] = tested on: Escherichia coli; assay: Antimicrobial activity against Escherichia coli O157:H7 ATCC 43894 assessed as growth inhibition rate at 0.68 mg/l after 72 hr by spectrophotometry; conditions: O157:H7 ATCC 43894, 72 h, read-out: GI
# [17] = tested on: Staphylococcus aureus; assay: Antimicrobial activity against Staphylococcus aureus ATCC 25923 assessed as growth inhibition rate at 0.34 mg/l after 72 hr by spectrophotometry; conditions: ATCC 25923, 72 h, read-out: GI
# [18] = tested on: Staphylococcus aureus; assay: Antimicrobial activity against Staphylococcus aureus ATCC 25923 assessed as growth inhibition rate at 0.068 mg/l after 72 hr by spectrophotometry; conditions: ATCC 25923, 72 h, read-out: GI
# [19] = tested on: Staphylococcus aureus; assay: Antimicrobial activity against Staphylococcus aureus ATCC 25923 assessed as growth inhibition rate at 0.017 mg/l after 72 hr by spectrophotometry; conditions: ATCC 25923, 72 h, read-out: GI
# [20] = tested on: Staphylococcus aureus; assay: Antimicrobial activity against Staphylococcus aureus ATCC 25923 assessed as growth inhibition rate at 6.8 mg/l after 72 hr by spectrophotometry; conditions: ATCC 25923, 72 h, read-out: GI
# Procedure, shortened: (§4)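 Staphylococcus aureus ATCC 25923 grown at 37 °C in tryptic soy broth, using an 18 h subculture of a 24 h culture. Individual leaf-volatile compounds (>95% purity) were tested. Bioscreen C optical density was recorded every 24 h for 72 h and compared with a 10% Tween 80 control.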
# [21] = tested on: Staphylococcus aureus; assay: Antimicrobial activity against Staphylococcus aureus ATCC 25923 assessed as growth inhibition rate at 0.68 mg/l after 72 hr by spectrophotometry; conditions: ATCC 25923, 72 h, read-out: GI; procedure, shortened: as §4
# [22] = tested on: Vibrio parahaemolyticus; assay: Antimicrobial activity against Vibrio parahaemolyticus ATCC 33844 assessed as growth inhibition rate at 3.4 mg/l after 72 hr by spectrophotometry; conditions: ATCC 33844, 72 h, read-out: GI
# Procedure, shortened: (§5)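 Vibrio parahaemolyticus ATCC 33844 grown at 37 °C in tryptic soy broth with 3% (w/v) NaCl, using an 18 h subculture of a 24 h culture. Pure compounds (>95% purity) were tested. Bioscreen C optical density was read every 24 h for 72 h against a 10% Tween 80 control.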
# [23] = tested on: Salmonella typhimurium; assay: Antimicrobial activity against Salmonella enterica subsp. enterica serovar Typhimurium ATCC 14028 assessed as growth inhibition rate at 3.4 mg/l after 72 hr by spectrophotometry; conditions: ATCC 14028, 72 h, read-out: GI; procedure, shortened: as §2
# [24] = tested on: Escherichia coli; assay: Antimicrobial activity against Escherichia coli O157:H7 ATCC 43894 assessed as growth inhibition rate at 3.4 mg/l after 72 hr by spectrophotometry; conditions: O157:H7 ATCC 43894, 72 h, read-out: GI
# [25] = tested on: Staphylococcus aureus; assay: Antimicrobial activity against Staphylococcus aureus ATCC 25923 assessed as growth inhibition rate at 3.4 mg/l after 72 hr by spectrophotometry; conditions: ATCC 25923, 72 h, read-out: GI; procedure, shortened: as §4
# [26] = tested on: Listeria monocytogenes; assay: Antimicrobial activity against Listeria monocytogenes ATCC 19111 assessed as growth inhibition rate at 6.8 mg/l after 72 hr by spectrophotometry; conditions: ATCC 19111, 72 h, read-out: GI; procedure, shortened: as §3
# [27] = tested on: Listeria monocytogenes; assay: Antimicrobial activity against Listeria monocytogenes ATCC 19111 assessed as growth inhibition rate at 0.68 mg/l after 72 hr by spectrophotometry; conditions: ATCC 19111, 72 h, read-out: GI; procedure, shortened: as §3
# [28] = tested on: Vibrio parahaemolyticus; assay: Antimicrobial activity against Vibrio parahaemolyticus ATCC 33844 assessed as growth inhibition rate at 6.8 mg/l after 72 hr by spectrophotometry; conditions: ATCC 33844, 72 h, read-out: GI; procedure, shortened: as §5
# [29] = tested on: Vibrio parahaemolyticus; assay: Antimicrobial activity against Vibrio parahaemolyticus ATCC 33844 assessed as growth inhibition rate at 0.68 mg/l after 72 hr by spectrophotometry; conditions: ATCC 33844, 72 h, read-out: GI; procedure, shortened: as §5
# [30] = tested on: Listeria monocytogenes; assay: Antimicrobial activity against Listeria monocytogenes ATCC 19111 assessed as growth inhibition rate at 0.34 mg/l after 72 hr by spectrophotometry; conditions: ATCC 19111, 72 h, read-out: GI; procedure, shortened: as §3
# [31] = tested on: Listeria monocytogenes; assay: Antimicrobial activity against Listeria monocytogenes ATCC 19111 assessed as growth inhibition rate at 0.068 mg/l after 72 hr by spectrophotometry; conditions: ATCC 19111, 72 h, read-out: GI; procedure, shortened: as §3
# [32] = tested on: Listeria monocytogenes; assay: Antimicrobial activity against Listeria monocytogenes ATCC 19111 assessed as growth inhibition rate at 0.017 mg/l after 72 hr by spectrophotometry; conditions: ATCC 19111, 72 h, read-out: GI; procedure, shortened: as §3
# [33] = tested on: Vibrio parahaemolyticus; assay: Antimicrobial activity against Vibrio parahaemolyticus ATCC 33844 assessed as growth inhibition rate at 0.34 mg/l after 72 hr by spectrophotometry; conditions: ATCC 33844, 72 h, read-out: GI
# [34] = tested on: Vibrio parahaemolyticus; assay: Antimicrobial activity against Vibrio parahaemolyticus ATCC 33844 assessed as growth inhibition rate at 0.068 mg/l after 72 hr by spectrophotometry; conditions: ATCC 33844, 72 h, read-out: GI
# [35] = tested on: Vibrio parahaemolyticus; assay: Antimicrobial activity against Vibrio parahaemolyticus ATCC 33844 assessed as growth inhibition rate at 0.017 mg/l after 72 hr by spectrophotometry; conditions: ATCC 33844, 72 h, read-out: GI
# [36] = tested on: Bacillus cereus; assay: Antimicrobial activity against Bacillus cereus ATCC 11778 assessed as growth inhibition rate at 3.4 mg/l after 72 hr by spectrophotometry; conditions: ATCC 11778, 72 h, read-out: GI; procedure, shortened: as §1
compound,measurement,setting,value
"CC/C=C/C=C/C=O [2,4-HEPTADIENAL]",inhibition of growth at 0.34 µg/mL,[1],1.8%
same,inhibition of growth at 0.068 µg/mL,[2],1.1%
same,inhibition of growth at 0.017 µg/mL,[3],0%
same,inhibition of growth at 6.8 µg/mL,[4],100%
same,inhibition of growth at 0.68 µg/mL,[5],11%
same,inhibition of growth at 0.34 µg/mL,[6],8.6%
same,inhibition of growth at 0.068 µg/mL,[7],8.8%
same,inhibition of growth at 0.017 µg/mL,[8],5.8%
same,inhibition of growth at 6.8 µg/mL,[9],88.6%
same,inhibition of growth at 0.68 µg/mL,[10],18.2%
same,inhibition of growth at 3.4 µg/mL,[11],34.5%
same,inhibition of growth at 0.34 µg/mL,[12],1.3%
same,inhibition of growth at 0.068 µg/mL,[13],0.5%
same,inhibition of growth at 0.017 µg/mL,[14],0.5%
same,inhibition of growth at 6.8 µg/mL,[15],27.5%
same,inhibition of growth at 0.68 µg/mL,[16],4.4%
same,inhibition of growth at 0.34 µg/mL,[17],2.8%
same,inhibition of growth at 0.068 µg/mL,[18],0%
same,inhibition of growth at 0.017 µg/mL,[19],0%
same,inhibition of growth at 6.8 µg/mL,[20],95.5%
same,inhibition of growth at 0.68 µg/mL,[21],4.9%
same,inhibition of growth at 3.4 µg/mL,[22],82.4%
same,inhibition of growth at 3.4 µg/mL,[23],57.8%
same,inhibition of growth at 3.4 µg/mL,[24],16.6%
same,inhibition of growth at 3.4 µg/mL,[25],80.9%
same,inhibition of growth at 6.8 µg/mL,[26],51.6%
same,inhibition of growth at 0.68 µg/mL,[27],5.9%
same,inhibition of growth at 6.8 µg/mL,[28],99%
same,inhibition of growth at 0.68 µg/mL,[29],11.4%
same,inhibition of growth at 0.34 µg/mL,[30],1.6%
same,inhibition of growth at 0.068 µg/mL,[31],0.8%
same,inhibition of growth at 0.017 µg/mL,[32],0.1%
same,inhibition of growth at 0.34 µg/mL,[33],6.1%
same,inhibition of growth at 0.068 µg/mL,[34],5.8%
same,inhibition of growth at 0.017 µg/mL,[35],5.6%
same,inhibition of growth at 3.4 µg/mL,[36],92.9%
